The source made the active and inactive calls. No cut-off for these calls is given here.
Assays:
[1] = Metabolic stability in simulated intestinal fluid at pH 6.8 measured after 4 hrs by HPLC analysis; type: ADME; details: read-out: Stability
In short: (§1)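 Gastric fluid was 1% pepsin in water, pH 1.5. Intestinal fluid was 1% trypsin with 0.68% KH2PO4, pH 6.8. Compound (100 mM DMSO stock) was diluted 1:1000 into each, in triplicate. Incubation was at 37 °C for 0, 2, 4, 6, 16 or 24 h. Acetonitrile (3 volumes) stopped it, then HPLC at 254 nm.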

[2] = Metabolic stability in simulated intestinal fluid at pH 6.8 measured after 2 hrs by HPLC analysis; type: ADME; details: read-out: Stability; in short: as §1
Mus musculus [3] = experiment: Antidiabetic activity in spontaneous db/db BKS.Cg-Dock7m +/+ Leprdb/J mouse assessed as decrease in fasting blood glucose level at 10 to 20 mg/kg, po administered as daily dose via gavage for 18 days measured on day 9 post last dose by glucometric analysis; type: functional, organism-based
In short: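 Male db/db mice (BKS.Cg-Dock7m +/+ Leprdb/J), 6 weeks old on purchase, randomized, n=8 per group. Dosed by gavage in 0.5% CMC-Na daily for 18 consecutive days. Vehicle-dosed db/db and C57BL/6 mice served as model and control. Fasting glucose was read by glucometer every three days. On day 12, after an overnight fast, 2 g/kg glucose was given orally. Blood glucose was read at 0–120 min and AUC calculated. Mean ± SEM.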

[4] = Toxicity in spontaneous db/db BKS.Cg-Dock7m +/+ Leprdb/J mouse assessed as body weight gain at 13.5 umol/kg, po administered as daily dose via gavage treated for 18 days measured post last dose (reference value: 5.6 +/- 2.1 g); type: organism-based; details: in vivo, 432 h
3T3-L1 [5] = experiment: Induction of nitric oxide mediated increase in insulin-stimulated 2-NBDG uptake in TNF-alpha-induced insulin resistant mouse 3T3L1 cells at 3 to 10 uM preincubated for 48 hrs followed by 2-NBDG addition measured after 30 mins in presence of insulin by fluorescence assay; type: functional, cell-based
In short: (§2)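 Day-8 differentiated 3T3-L1 adipocytes received TNF-α (4 ng/mL) daily for 4 days. They were pretreated in triplicate for 48 h (C-PTIO 20 μM where indicated), then given 100 μM 2-NBDG at 37 °C for 30 min in the dark, with or without insulin. After KRP washes, fluorescence was read at Ex/Em 485/515 nm. Three experiments, mean ± SD.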

3T3-L1 [6] = experiment: Induction of nitric oxide mediated increase in insulin-stimulated 2-NBDG uptake in TNF-alpha-induced insulin resistant mouse 3T3L1 cells at 3 to 10 uM preincubated for 48 hrs followed by 2-NBDG addition measured after 30 mins in presence of nitric oxide scavenger C-PTIO by fluorescence assay; type: functional, cell-based; in short: as §2
3T3-L1 [7] = experiment: Induction of nitric oxide production in TNF-alpha-induced insulin resistant mouse 3T3L1 cells at 3 to 10 uM after 0.5 to 6 hrs by DAF-FM-2DA dye based fluorescence assay; type: functional, cell-based
In short: (§3)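 Insulin-resistant 3T3-L1 adipocytes (TNF-α 4 ng/mL, 4 days) were treated for varying times, with or without 20 μM C-PTIO. Vehicle was DMSO 0.1% or NaOH 10 μM. Cells were washed in KRP, loaded with 10 μM DAF-FM-2DA in pH 7.4 PBS at 37 °C for 30 min, and read at Ex/Em 485/515 nm. Three experiments.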

3T3-L1 [8] = experiment: Induction of nitric oxide production in TNF-alpha-induced insulin resistant mouse 3T3L1 cells at 3 to 10 uM after 0.5 to 6 hrs in presence of nitric oxide scavenger C-PTIO by DAF-FM-2DA dye-based fluorescence assay; type: functional, cell-based; in short: as §3
3T3-L1 [9] = experiment: Inhibition of ROS production in TNF-alpha-induced insulin resistant mouse 3T3L1 cells at 3 to 10 uM after 48 hrs in presence of nitric oxide scavenger C-PTIO by DCFH-DA dye-based fluorescence assay; type: functional, cell-based
3T3-L1 [10] = experiment: Induction of superoxide dismutase level in TNF-alpha-induced insulin resistant mouse 3T3L1 cells at 3 to 10 uM after 48 hrs; type: functional, cell-based
In short: (§4)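 3T3-L1 preadipocytes were differentiated, and mature adipocytes made insulin resistant with TNF-α (4 ng/mL) daily for 4 days. Cells were then treated in triplicate for 48 h, with or without 20 μM C-PTIO. Lysate GSH, SOD and MDA were measured with kits. Three experiments, mean ± SD.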

[11] = Toxicity in spontaneous db/db BKS.Cg-Dock7m +/+ Leprdb/J mouse assessed as reduction in serum hematocrit value at 13.5 to 27 umol/kg, po administered as daily dose via gavage treated for 18 days; type: organism-based; details: in vivo, 432 h
Mus musculus [12] = experiment: Cardioprotective activity in db/db BKS.Cg-Dock7m +/+ Leprdb/J mouse assessed as decrease in serum TNF-alpha level at 27 umol/kg, po administered as daily dose via gavage treated for 18 days by ELISA; type: functional, organism-based
In short: (§5)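 db/db mice were gavaged daily for 18 days in 0.5% CMC-Na, with vehicle-treated model and C57BL/6 control groups. Tail vein blood was collected and serum TNF-α and cTnI measured by commercial ELISA kits. Six individual experiments, mean ± SD, one-way ANOVA.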

Platelet [13] = experiment: Antiplatelet activity in platelet rich plasma (unknown origin) assessed as inhibition of ADP-induced platelet aggregation at 0.8 mM relative to control; type: functional
Platelet [14] = experiment: Antiplatelet activity in platelet rich plasma (unknown origin) assessed as inhibition of ADP-induced platelet aggregation at 3.2 mM relative to control; type: functional
[15] = Drug metabolism in Sprague-Dawley rat plasma after 0.5 hrs by HPLC analysis; type: ADME, cell-free; details: read-out: Drug metabolism
In short: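 100 mM DMSO stock was diluted 1:1000 into SD rat plasma, in triplicate. Incubated with shaking at 37 °C for 0–24 h, then stopped with three volumes of acetonitrile and centrifuged.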

3T3-L1 [16] = experiment: Inhibition of ROS production in TNF-alpha-induced insulin resistant mouse 3T3L1 cells at 10 uM after 48 hrs in presence of nitric oxide scavenger C-PTIO by DCFH-DA dye-based fluorescence assay; type: functional, cell-based
Mus musculus [17] = experiment: Cardioprotective activity in db/db BKS.Cg-Dock7m +/+ Leprdb/J mouse assessed as decrease in serum cTnI level at 27 umol/kg, po administered as daily dose via gavage for 18 days by ELISA; type: functional, organism-based; in short: as §5
Platelet [18] = experiment: Antiplatelet activity in platelet rich plasma (unknown origin) assessed as inhibition of arachidonic acid-induced platelet aggregation at 2 mM relative to control; type: functional
Platelet [19] = experiment: Antiplatelet activity in platelet rich plasma (unknown origin) assessed as inhibition of arachidonic acid-induced platelet aggregation at 4 mM relative to control; type: functional
Platelet [20] = experiment: Antiplatelet activity in platelet rich plasma (unknown origin) assessed as inhibition of arachidonic acid-induced platelet aggregation at 8 mM relative to control; type: functional
Platelet [21] = experiment: Antiplatelet activity in platelet rich plasma (unknown origin) assessed as inhibition of ADP-induced platelet aggregation at 1 mM relative to control; type: functional
Platelet [22] = experiment: Antiplatelet activity in platelet rich plasma (unknown origin) assessed as inhibition of ADP-induced platelet aggregation at 2 mM relative to control; type: functional
3T3-L1 [23] = experiment: Induction of nitric oxide production in TNF-alpha-induced insulin resistant mouse 3T3L1 cells at 10 uM after 0.5 to 6 hrs by DAF-FM-2DA dye based fluorescence assay; type: functional, cell-based; in short: as §3
3T3-L1 [24] = experiment: Inhibition of MDA level in TNF-alpha-induced insulin resistant mouse 3T3L1 cells 10 uM after 48 hrs; type: functional, cell-based; in short: as §4

## CCN(CC)/[N+]([O-])=N/OCOC(=O)/C=C/c1ccc(OC(=O)OCN2C(=O)SC(Cc3ccc(OCCN(C)c4ccccn4)cc3)C2=O)c(OC)c1 (centres undefined)
[1]
  remaining at 4 h: 96.9%
[2]
  remaining at 2 h: 97.7%
Mus musculus [3]
  Activity: Active
[4]
  Activity: 4 g
3T3-L1 [5]
  Activity: Active
3T3-L1 [6]
  Activity: inactive
3T3-L1 [7]
  Activity: Active
3T3-L1 [8]
  Activity: inactive
3T3-L1 [9]
  inhibition: inactive
3T3-L1 [10]
  Activity: Active
[11]
  Activity: Non-Toxic
Mus musculus [12]
  Activity: Active
Platelet [13]
  inhibition at 800 µM: 26.2%
Platelet [14]
  inhibition at 3200 µM: 57.3%
[15]
  metabolised at 0.5 h: 23%

## CN(CCOc1ccc(CC2SC(=O)NC2=O)cc1)c1ccccn1 (centres undefined) [ROSIGLITAZONE]
3T3-L1 [16]
  inhibition: inactive
Mus musculus [17]
  Activity: Active
Platelet [18]
  inhibition at 2000 µM: 28%
Platelet [19]
  inhibition at 4000 µM: 42.2%
Platelet [20]
  inhibition at 8000 µM: 54.4%
Platelet [21]
  inhibition at 1000 µM: 6.1%
Platelet [22]
  inhibition at 2000 µM: 25.3%
3T3-L1 [23]
  Activity: inactive
3T3-L1 [24]
  inhibition: Active
